Data as given in ChEMBL document CHEMBL1151763, “Identification of diarylsulfone sulfonamides as secreted frizzled related protein-1 (sFRP-1) inhibitors” (J Med Chem, 2008).
Values after ≈ are worked out from the molar mass of the structure shown. Active and inactive are the calls of the source. The rule behind the calls is not given here.

Assays:
[1] = biological target: T1, Secreted frizzled-related protein 1 (Homo sapiens) (UniProt Q8N474); assay: Inhibition of human sFRP1 expressed in human U2OS assessed as fold induction in luciferase activity at 15 uM by TCF-luciferase reporter gene assay relative to control
T1 sequence (whole entry): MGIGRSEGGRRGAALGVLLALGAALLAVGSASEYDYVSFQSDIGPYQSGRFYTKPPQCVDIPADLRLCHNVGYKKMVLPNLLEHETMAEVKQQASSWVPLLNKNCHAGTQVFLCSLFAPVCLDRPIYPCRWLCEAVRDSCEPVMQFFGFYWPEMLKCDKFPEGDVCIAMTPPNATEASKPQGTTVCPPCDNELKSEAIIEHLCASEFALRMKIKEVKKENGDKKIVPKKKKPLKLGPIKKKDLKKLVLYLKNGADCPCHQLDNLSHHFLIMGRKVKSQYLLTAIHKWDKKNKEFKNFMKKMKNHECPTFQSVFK
In short: (§1)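 U2OS human osteosarcoma cells transfected with human sFRP-1, Wnt-3 and a TCF-luciferase reporter (canonical Wnt read-out). Inhibitor tested at 15 µM or 30 µM. Luciferase signal without inhibitor set at 1; fold induction measured in quadruplicate.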

[2] = Metabolic stability in human microsomes assessed as half life; type: ADME, Microsome
[3] = Aqueous solubility at pH 7.4; type: physicochemical; settings: buffer
CYP3A4 = CYP3A4 (Homo sapiens, UniProt P08684); assay: Inhibition of CYP3A4 at 3 uM; type: ADME
CYP2D6 = CYP2D6 (Homo sapiens, UniProt P10635); assay: Inhibition of CYP2D6 at 3 uM; type: ADME
[4] = Metabolic stability in rat microsomes assessed as half life; type: ADME, Microsome
[5] = biological target: T2, Secreted frizzled-related protein 1 (Homo sapiens, UniProt Q8N474); assay: Inhibition of human sFRP1 expressed in human U2OS assessed as luciferase activity by TCF-luciferase reporter gene assay
T2 sequence (Q8N474 whole entry): T1 sequence (whole entry)
In short: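 Cell-based functional assay in U2OS human osteosarcoma cells transfected with human sFRP-1, Wnt-3 and a TCF-luciferase reporter gene measuring canonical Wnt pathway activation; EC50 derived from luciferase signal.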

CYP2C9 = CYP2C9 (Homo sapiens, UniProt P11712); assay: Inhibition of CYP2C9 at 3 uM; type: ADME
[6] = biological target: T2, Secreted frizzled-related protein 1; assay: Binding affinity to human sFRP1 by fluorescence spectroscopy
In short: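 Binding constant (K_D) taken from changes in intrinsic tryptophan fluorescence of sFRP-1 on inhibitor binding; excitation 295 nm, emission 340 nm. Stoichiometry of binding also determined.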

[7] = biological target: T1, Secreted frizzled-related protein 1 (Homo sapiens); assay: Inhibition of human sFRP1 expressed in human U2OS assessed as fold induction in luciferase activity at 30 uM by TCF-luciferase reporter gene assay relative to control; in short: as §1
[8] = Increase in bone formation in mouse calvaria assessed as increase in bone area at 5 uM after 7 days relative to control; type: functional
Mus musculus = species: Mus musculus; assay: Increase in bone formation in mouse calvaria assessed as number of osteoblast on bone surface at 5 uM after 7 days relative to control; type: functional

Sequence of CYP2C9 (P11712 whole entry): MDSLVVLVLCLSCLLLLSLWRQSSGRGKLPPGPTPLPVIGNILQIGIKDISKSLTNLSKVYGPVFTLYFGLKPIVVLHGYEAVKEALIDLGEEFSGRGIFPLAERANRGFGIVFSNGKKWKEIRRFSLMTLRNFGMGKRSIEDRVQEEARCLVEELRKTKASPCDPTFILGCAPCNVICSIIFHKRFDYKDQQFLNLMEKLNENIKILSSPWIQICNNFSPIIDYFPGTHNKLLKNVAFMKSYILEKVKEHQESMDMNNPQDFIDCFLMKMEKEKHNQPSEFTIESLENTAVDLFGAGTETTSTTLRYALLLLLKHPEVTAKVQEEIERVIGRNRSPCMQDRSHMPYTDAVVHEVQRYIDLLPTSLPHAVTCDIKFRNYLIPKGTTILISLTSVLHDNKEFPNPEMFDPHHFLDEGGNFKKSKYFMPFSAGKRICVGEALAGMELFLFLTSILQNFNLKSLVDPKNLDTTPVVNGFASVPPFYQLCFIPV
Sequence of CYP2D6 (P10635 whole entry): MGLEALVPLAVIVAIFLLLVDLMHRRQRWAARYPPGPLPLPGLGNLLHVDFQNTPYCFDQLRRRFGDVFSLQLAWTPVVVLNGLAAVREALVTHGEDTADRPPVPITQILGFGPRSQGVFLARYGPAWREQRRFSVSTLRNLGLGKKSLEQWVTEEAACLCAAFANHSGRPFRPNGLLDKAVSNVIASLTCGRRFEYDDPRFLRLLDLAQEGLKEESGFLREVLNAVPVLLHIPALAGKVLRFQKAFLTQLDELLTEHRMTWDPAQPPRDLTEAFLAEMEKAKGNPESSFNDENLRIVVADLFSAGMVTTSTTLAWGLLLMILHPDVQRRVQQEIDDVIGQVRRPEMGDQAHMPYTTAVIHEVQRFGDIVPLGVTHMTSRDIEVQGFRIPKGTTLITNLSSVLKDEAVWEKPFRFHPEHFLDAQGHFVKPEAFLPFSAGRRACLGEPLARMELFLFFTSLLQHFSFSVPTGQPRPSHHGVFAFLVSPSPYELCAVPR
Sequence of CYP3A4 (P08684 whole entry): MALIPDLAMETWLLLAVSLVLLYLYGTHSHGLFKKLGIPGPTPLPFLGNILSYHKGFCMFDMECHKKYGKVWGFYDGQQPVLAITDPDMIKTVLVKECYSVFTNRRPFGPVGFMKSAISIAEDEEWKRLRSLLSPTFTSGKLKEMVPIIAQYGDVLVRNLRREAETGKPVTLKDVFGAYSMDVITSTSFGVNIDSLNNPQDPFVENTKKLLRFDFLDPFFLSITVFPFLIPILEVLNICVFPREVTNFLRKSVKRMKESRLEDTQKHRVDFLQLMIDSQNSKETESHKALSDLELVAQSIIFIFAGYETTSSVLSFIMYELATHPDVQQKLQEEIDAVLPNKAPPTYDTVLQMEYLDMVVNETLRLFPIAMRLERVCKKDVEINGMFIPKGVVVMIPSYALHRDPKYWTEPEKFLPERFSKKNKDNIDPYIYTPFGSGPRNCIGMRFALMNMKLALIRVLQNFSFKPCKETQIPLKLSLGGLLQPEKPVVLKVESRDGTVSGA

| SMILES | fold change (FC) [1] | solubility [3] | inhibition at 3 µM (CYP3A4) | inhibition at 3 µM (CYP2D6) | half-life [4] | EC50 [5] | inhibition at 3 µM (CYP2C9) | also measured |
| --- | --- | --- | --- | --- | --- | --- | --- | --- |
| CCc1ccc(S(=O)(=O)c2ccccc2)cc1S(=O)(=O)NCCc1ccccc1 | 3.3 | – | – | – | – | – | – | – |
| CCc1ccc(S(=O)(=O)c2ccccc2)cc1S(=O)(=O)NCCCN(C)C | 3.3 | 26 µg/mL (≈ 63.3 µM) | 43% | 9% | 12 min | 1.27 µM | 14% | half-life [2]: 26.7 min |
| Cc1ccc(S(=O)(=O)c2ccccc2)cc1S(=O)(=O)NCCc1ccccc1 | 2.5 | 1 µg/mL (≈ 2.41 µM) | 70% | 12% | 5 min | 3.88 µM | 41% | Kd [6]: 0.35 µM |
| COc1ccc(S(=O)(=O)c2ccccc2)cc1S(=O)(=O)NCCc1ccccc1 | 1.5 | – | – | – | – | – | – | – |
| Cc1ccc(S(=O)(=O)c2ccc(Cl)cc2)cc1S(=O)(=O)Nc1ccccc1 | – | – | – | – | – | – | – | fold change (FC) [7]: 1 |
| Cc1ccc(S(=O)(=O)c2ccc(F)cc2)cc1S(=O)(=O)NCCc1ccccc1 | 2.7 | – | – | – | – | – | – | – |
| Cc1ccc(S(=O)(=O)c2ccccc2)cc1S(=O)(=O)NCc1ccccc1 | – | – | – | – | – | – | – | fold change (FC) [7]: < 1 |
| Cc1ccc(S(=O)(=O)c2ccccc2)cc1S(=O)(=O)N(C)CCc1ccccc1 | < 1 | – | – | – | – | – | – | – |
| O=S(=O)(NCCc1ccccc1)c1cccc(S(=O)(=O)c2ccccc2)c1 | < 1 | – | – | – | – | – | – | – |
| CCc1ccc(S(=O)(=O)c2ccccc2)cc1S(=O)(=O)NCCCN1CCCC1 | 4.2 | > 100 µg/mL | 78% | 25% | 16 min | 9 µM | 25% | – |
| Cc1ccc(S(=O)(=O)c2ccccc2)cc1S(=O)(=O)NCCCc1ccccc1 | 1.3 | – | – | – | – | – | – | – |
| Cc1ccc(S(=O)(=O)c2ccc(C)c(S(=O)(=O)NCCc3ccccc3)c2)cc1 | 2.2 | – | – | – | – | – | – | – |
| CCc1ccc(S(=O)(=O)c2ccccc2)cc1S(=O)(=O)NCCc1ccc(OC)c(OC)c1 | 3 | 1 µg/mL (≈ 2.04 µM) | 96% | 11% | 1 min | 6.97 µM | 84% | Activity [8]: 50%; Activity (Mus musculus): Active |
